From ChEMBL document CHEMBL3297654, “Synthesis, antimicrobial and cytotoxic activities, and structure-activity relationships of gypsogenin derivatives against human cancer cells” (Eur J Med Chem, 2014)
Values after ≈ are worked out from the molar mass of the structure shown. Active and inactive are the calls of the source. The calls are words filed in the database; no cut-off is given here.

How the values were obtained:
HL-60 [1] = test: Antiproliferative activity against human HL60 cells after 24 and 72 hrs by MTT assay; type: functional, cell-based
How it was run: (§1)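 ATCC human cell lines are kept in RPMI, DMEM or McCoy's 5A with 10–15% heat-inactivated FCS at 37 °C and 5% CO2. They are seeded at 1×10^4–1×10^5 cells/mL in 48-well plates and exposed to 0.5, 10, 20 or 40 µM. Viability is read by MTT (590 nm) at 24 and 72 h. Growth is expressed relative to untreated cells and IC50 is fitted, in triplicate.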

Caco-2 [2] = test: Antiproliferative activity against human Caco2 cells after 24 and 72 hrs by MTT assay; type: functional, cell-based; how it was run: as §1
HL-60 [3] = test: Induction of apoptosis in human HL60 cells at 20 uM after 48 hrs by Hoechst 33258/propidium iodide staining based phase contrast microscopic analysis; type: functional
How it was run: (§2)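 Cells in 48-well plates treated with 0.5, 10, 20 or 40 µM for 24 and 48 h. Values are read at 48 h, 20 µM for test agents and 0.5 µM for controls. Staining is Hoechst 33258/propidium iodide double staining with fluorescence microscopy. Blue nuclei are viable or early-to-mid apoptotic, and pink nuclei are late apoptotic or necrotic. Apoptosis and necrosis are scored from chromatin condensation as % of cells. Cells are grown at 37 °C in 5% CO2 in RPMI, DMEM or McCoy's 5A with 10–15% heat-inactivated FCS.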

Bacillus thuringiensis [4] = test: Antimicrobial activity against Bacillus thuringiensis for 24 hrs by microdillution method; type: functional
How it was run: (§3)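 Broth microdilution. Compound is dissolved in DMSO (2 mg/mL) and diluted in Mueller Hinton broth as two-fold serial dilutions from 256 to 0.125 µg/mL. Bacteria are pre-grown in nutrient broth at 30 °C, and the final inoculum is about 10^6 cfu/mL. Tests are incubated 37 °C for 24 h. MIC is the lowest concentration giving complete inhibition. Streptomycin is the positive control.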

Enterococcus faecalis = test: Antimicrobial activity against Enterococcus faecalis ATCC 29212 assessed as zone of inhibition at 30 uL for 24 hrs at 37 degC by disk diffusion test; type: functional, organism-based
How it was run: (§4)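 Compound (30 µL of a fresh 1000 µg/mL DMSO stock) goes into a 6 mm well cut in Mueller Hinton agar inoculated with 0.1 mL broth culture adjusted to 0.5 McFarland (about 1×10^8 cells/mL). Plates are incubated 24 h at 37 °C, then zone of inhibition diameter is measured in mm.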

HT-29 [5] = test: Induction of necrosis in human HT-29 cells at 20 uM after 48 hrs by Hoechst 33258/propidium iodide staining based phase contrast microscopic analysis; type: functional; how it was run: as §2
MCF7 [6] = test: Induction of apoptosis in human MCF7 cells at 20 uM after 48 hrs by Hoechst 33258/propidium iodide staining based phase contrast microscopic analysis; type: functional; how it was run: as §2
Micrococcus luteus = test: Antimicrobial activity against Micrococcus luteus ATCC 9341 assessed as zone of inhibition at 30 uL for 24 hrs at 30 degC by disk diffusion test; type: functional, organism-based
How it was run: (§5)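 Agar well diffusion on Mueller Hinton agar seeded with 0.1 mL broth culture (18–24 h), adjusted to 0.5 McFarland (about 1×10^8 bacteria or 1×10^6 yeast cells/mL). A 6 mm well is filled with 30 µL of compound from a fresh 1000 µg/mL DMSO stock. Plates are held at 30 °C for 24 h and inhibition zone diameter is read in mm.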

HeLa [7] = test: Induction of necrosis in human HeLa cells at 20 uM after 48 hrs by Hoechst 33258/propidium iodide staining based phase contrast microscopic analysis; type: functional; how it was run: as §2
MCF7 [8] = test: Antiproliferative activity against human MCF7 cells after 24 and 72 hrs by MTT assay; type: functional, cell-based; how it was run: as §1
SAOS-2 [9] = test: Induction of apoptosis in human Saos2 cells at 20 uM after 48 hrs by Hoechst 33258/propidium iodide staining based phase contrast microscopic analysis; type: functional; how it was run: as §2
Cyberlindnera jadinii = test: Antimicrobial activity against Candida utilis ATCC 9950 assessed as zone of inhibition at 30 uL for 24 hrs at 30 degC by disk diffusion test; type: functional, organism-based; how it was run: as §5
Klebsiella pneumoniae = test: Antimicrobial activity against Klebsiella pneumoniae ATCC 13882 assessed as zone of inhibition at 30 uL for 24 hrs at 37 degC by disk diffusion test; type: functional, organism-based; how it was run: as §4
Caco-2 [10] = test: Induction of apoptosis in human Caco2 cells at 20 uM after 48 hrs by Hoechst 33258/propidium iodide staining based phase contrast microscopic analysis; type: functional; how it was run: as §2
Bacillus thuringiensis [11] = test: Antimicrobial activity against Bacillus thuringiensis assessed as zone of inhibition at 30 uL for 24 hrs at 30 degC by disk diffusion test; type: functional; how it was run: as §5
Escherichia coli = test: Antimicrobial activity against Escherichia coli ATCC 25922 assessed as zone of inhibition at 30 uL for 24 hrs at 37 degC by disk diffusion test; type: functional, organism-based; how it was run: as §4
HL-60 [12] = test: Induction of necrosis in human HL60 cells at 20 uM after 48 hrs by Hoechst 33258/propidium iodide staining based phase contrast microscopic analysis; type: functional; how it was run: as §2
Staphylococcus aureus = test: Antimicrobial activity against Staphylococcus aureus ATCC 25923 assessed as zone of inhibition at 30 uL for 24 hrs at 37 degC by disk diffusion test; type: functional, organism-based; how it was run: as §4
Candida albicans = test: Antimicrobial activity against Candida albicans ATCC 10231 assessed as zone of inhibition at 30 uL for 24 hrs at 30 degC by disk diffusion test; type: functional, organism-based; how it was run: as §5
Nakaseomyces glabratus = test: Antimicrobial activity against Candida glabrata assessed as zone of inhibition at 30 uL for 24 hrs at 30 degC by disk diffusion test; type: functional, organism-based; how it was run: as §5
Saccharomyces cerevisiae = test: Antimicrobial activity against Saccharomyces cerevisiae ATCC 9763 assessed as zone of inhibition at 30 uL for 24 hrs at 30 degC by disk diffusion test; type: functional, organism-based; how it was run: as §5
Bacillus cereus [13] = test: Antimicrobial activity against Bacillus cereus ATCC 11778 for 24 hrs by microdillution method; type: functional; how it was run: as §3
HT-29 [14] = test: Antiproliferative activity against human HT-29 cells after 24 and 72 hrs by MTT assay; type: functional, cell-based; how it was run: as §1
SAOS-2 [15] = test: Induction of necrosis in human Saos2 cells at 20 uM after 48 hrs by Hoechst 33258/propidium iodide staining based […] microscopic analysis; type: functional; how it was run: as §2
Bacillus cereus [16] = test: Antimicrobial activity against Bacillus cereus ATCC 11778 assessed as zone of inhibition at 30 uL for 24 hrs at 30 degC by disk diffusion test; type: functional; how it was run: as §5
Bacillus subtilis [17] = test: Antimicrobial activity against Bacillus subtilis ATCC 6633 for 24 hrs by microdillution method; type: functional; how it was run: as §3
Bacillus subtilis [18] = test: Antimicrobial activity against Bacillus subtilis ATCC 6633 assessed as zone of inhibition at 30 uL for 24 hrs at 30 degC by disk diffusion test; type: functional; how it was run: as §5
Caco-2 [19] = test: Induction of necrosis in human Caco2 cells at 20 uM after 48 hrs by Hoechst 33258/propidium iodide staining based phase contrast microscopic analysis; type: functional; how it was run: as §2
Proteus vulgaris = test: Antimicrobial activity against Proteus vulgaris ATCC 33420 assessed as zone of inhibition at 30 uL for 24 hrs at 37 degC by disk diffusion test; type: functional, organism-based; how it was run: as §4
MCF7 [20] = test: Induction of necrosis in human MCF7 cells at 20 uM after 48 hrs by Hoechst 33258/propidium iodide staining based phase contrast microscopic analysis; type: functional; how it was run: as §2
[21] = Antiproliferative activity against human Saos2 cells after 24 and 72 hrs by MTT assay; type: functional, cell-based; settings: SAOS-2; how it was run: as §1
Salmonella typhimurium = test: Antimicrobial activity against Salmonella typhimurium ATCC 14028 assessed as zone of inhibition at 30 uL for 24 hrs at 37 degC by disk diffusion test; type: functional, organism-based; settings: Salmonella enterica subsp. enterica serovar Typhimurium; how it was run: as §4
HeLa [22] = test: Induction of apoptosis in human HeLa cells at 20 uM after 48 hrs by Hoechst 33258/propidium iodide staining based phase contrast microscopic analysis; type: functional; how it was run: as §2
HeLa [23] = test: Antiproliferative activity against human HeLa cells after 24 and 72 hrs by MTT assay; type: functional, cell-based; how it was run: as §1
[24] = tested on: Staphylococcus epidermidis; test: Antimicrobial activity against Staphylococcus epidermidis ATCC 12228 assessed as zone of inhibition at 30 uL for 24 hrs at 37 degC by disk diffusion test; type: functional, organism-based; how it was run: as §4
Candida tropicalis = test: Antimicrobial activity against Candida tropicalis assessed as zone of inhibition at 30 uL for 24 hrs at 30 degC by disk diffusion test; type: functional, organism-based; how it was run: as §5
HT-29 [25] = test: Induction of apoptosis in human HT-29 cells at 20 uM after 48 hrs by Hoechst 33258/propidium iodide staining based phase contrast microscopic analysis; type: functional; how it was run: as §2
Pseudomonas aeruginosa = test: Antimicrobial activity against Pseudomonas aeruginosa ATCC 35032 assessed as zone of inhibition at 30 uL for 24 hrs at 37 degC by disk diffusion test; type: functional, organism-based; how it was run: as §4

IC50 (HL-60 [1]) [µM] | IC50 (Caco-2 [2]) [µM] | MIC (Bacillus thuringiensis [4]) | IC50 (MCF7 [8]) [µM] | SMILES | Activity (HL-60 [3]) [%] | diameter of the inhibition zone (DIZ) (Enterococcus faecalis) | Activity (HT-29 [5]) [%] | Activity (MCF7 [6]) [%] | diameter of the inhibition zone (DIZ) (Micrococcus luteus) | Activity (HeLa [7]) [%] | Activity (SAOS-2 [9]) [%] | diameter of the inhibition zone (DIZ) (Cyberlindnera jadinii) | diameter of the inhibition zone (DIZ) (Klebsiella pneumoniae) | Activity (Caco-2 [10]) [%] | diameter of the inhibition zone (DIZ) (Bacillus thuringiensis [11]) | diameter of the inhibition zone (DIZ) (Escherichia coli) | Activity (HL-60 [12]) [%] | diameter of the inhibition zone (DIZ) (Staphylococcus aureus) | diameter of the inhibition zone (DIZ) (Candida albicans) | diameter of the inhibition zone (DIZ) (Nakaseomyces glabratus) | other results
8.14 | 11.1 | inactive | 5.15 | CC1(C)CC[C@]2(C(=O)OCc3ccccc3)CC[C@]3(C)C(=CC[C@@H]4[C@@]5(C)CC[C@H](O)[C@@](C)(C=O)[C@@H]5CC[C@]43C)[C@@H]2C1 | 6 | inactive | 22 | 4 | inactive | 45 | 9 | inactive | inactive | 1 | inactive | inactive | 48 | inactive | inactive | inactive | diameter of the inhibition zone (DIZ) (Saccharomyces cerevisiae): inactive; MIC (Bacillus cereus [13]): inactive; IC50 (HT-29 [14]): 8.51 µM; Activity (SAOS-2 [15]): 30%; diameter of the inhibition zone (DIZ) (Bacillus cereus [16]): inactive; MIC (Bacillus subtilis [17]): inactive; diameter of the inhibition zone (DIZ) (Bacillus subtilis [18]): inactive; Activity (Caco-2 [19]): 15%; diameter of the inhibition zone (DIZ) (Proteus vulgaris): inactive; Activity (MCF7 [20]): 57%; IC50 [21]: 12.7 µM; diameter of the inhibition zone (DIZ) (Salmonella typhimurium): inactive; Activity (HeLa [22]): 4%; IC50 (HeLa [23]): 74.2 µM; diameter of the inhibition zone (DIZ) [24]: inactive; diameter of the inhibition zone (DIZ) (Candida tropicalis): inactive; Activity (HT-29 [25]): 1%; diameter of the inhibition zone (DIZ) (Pseudomonas aeruginosa): inactive
10.4 | 16.7 | 32 µg/mL (≈ 68 µM) | 9.02 | CC1(C)CC[C@]2(C(=O)O)CC[C@]3(C)C(=CC[C@@H]4[C@@]5(C)CC[C@H](O)[C@@](C)(C=O)[C@@H]5CC[C@]43C)[C@@H]2C1 | 33 | inactive | 2 | 30 | inactive | 0 | 36 | inactive | inactive | 20 | 13 mm | inactive | 4 | inactive | inactive | inactive | diameter of the inhibition zone (DIZ) (Saccharomyces cerevisiae): inactive; MIC (Bacillus cereus [13]; ATCC 11778, 24 h): 32 µg/mL (≈ 68 µM); IC50 (HT-29 [14]): 11.9 µM; Activity (SAOS-2 [15]): 2%; diameter of the inhibition zone (DIZ) (Bacillus cereus [16]): 13 mm; MIC (Bacillus subtilis [17]; ATCC 6633, 24 h): 32 µg/mL (≈ 68 µM); diameter of the inhibition zone (DIZ) (Bacillus subtilis [18]): 13 mm; Activity (Caco-2 [19]): 0%; diameter of the inhibition zone (DIZ) (Proteus vulgaris): inactive; Activity (MCF7 [20]): 4%; IC50 [21]: 7.85 µM; diameter of the inhibition zone (DIZ) (Salmonella typhimurium): inactive; Activity (HeLa [22]): 29%; IC50 (HeLa [23]): 22.5 µM; diameter of the inhibition zone (DIZ) [24]: inactive; diameter of the inhibition zone (DIZ) (Candida tropicalis): inactive; Activity (HT-29 [25]): 21%; diameter of the inhibition zone (DIZ) (Pseudomonas aeruginosa): inactive
